Molecules are shown by their SMILES. pIC50: −log10 of the molar value. The source made the active and inactive calls. No cut-off for these calls is given here.

The term pIC50 denotes −log10 of the IC50, conventionally taken in molar units. Low readings indicate a high IC50, high ones a low IC50. In general, inhibition refers to the change of the read-out against control, counted positive when it falls.

Experiment [1] deals with MCF7. Nature of the experiment: Inhibition of growth of MCF7 cells. The format is functional, cell-based. To be noted: Homo sapiens.
Experiment [2] addresses Tubulin. In words: Inhibition of tubulin polymerization. The format is functional, Homo sapiens. A digest of the protocol: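 Tubulin 10 µM in 0.8 M monosodium glutamate (pH 6.6), preincubated 15 min at 30 °C with varying drug, chilled on ice, then GTP added to 0.4 mM. Turbidity followed at 350 nm for 20 min at 30 °C. Extent of assembly measured and IC50 derived.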
In experiment [3] the test system is SCLC. In words: Inhibition of growth of SCLC cells. It counts as functional, cell-based. To be noted: Homo sapiens.
Experiment [4] has as its target Tubulin (Homo sapiens) (UniProt P68371+Q9H4B7+P0DPH7+P68366+Q13509+Q71U36+P04350+Q3ZCM7+P07437+P68363+Q9BQE3+Q6PEY2+Q13885+Q9BVA1+Q9BUF5). Nature of the experiment: Displacement of [3H]colchicine from tubulin. It counts as protein-complex assay. The note with it: concentration not given here. A digest of the protocol:
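[3H]Colchicine 5.0 µM with 1.0 µM tubulin and 5.0 µM inhibitor, incubated 10 min at 37 °C. Result given as % inhibition of colchicine binding.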
(Loss of bound radioactivity is the signal in a displacement assay; it reports binding, not function.)

The target of experiment [5] is Heat shock protein HSP 90-alpha (Homo sapiens) (UniProt P07900). In words: Binding affinity to Hsp90-alpha by fluorescent polarization assay. The gist of the method: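 Fluorescence polarization competition with recombinant Hsp90α (30 nM) and GM-BODIPY (fluorescent geldanamycin, 5 nM) in 20 mM K-HEPES pH 7.3, 50 mM KCl, 5 mM MgCl2, 20 mM Na2MoO4, 0.01% NP40, 0.1 mg/mL bovine gamma globulin, 2 mM DTT. Shaken 24 h at 4 °C, mP read. EC50 = competitor concentration displacing 50% of probe.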

For the compound `CCOC(=O)c1[nH]c2ccc(OC)cc2c1Sc1cccc(OC)c1`, the pIC50 in experiment [1] is 6.55; in experiment [2] it was 5.51; in experiment [3] it was 6.23. For the same compound, the inhibition in experiment [4] is 39%.
On to `CCCOC(=O)c1[nH]c2ccccc2c1Sc1ccccc1`, for which the values for the pIC50 in experiment [1] and in experiment [2] were less than 5.60 and less than 4.40, respectively.
In the case of `CCOC(=O)c1[nH]c2ccc(OC)cc2c1Sc1ccc(OC)cc1`, the pIC50 in experiment [1] is less than 5.60; in experiment [2], less than 4.40; in experiment [3], less than 5.00.
As to `CCCCOC(=O)c1[nH]c2ccccc2c1Sc1ccccc1`, the pIC50 in experiment [1] was less than 5.60; in experiment [2] it was less than 4.40.
As to `CCOC(=O)c1[nH]c2ccccc2c1Sc1cccc(OC)c1`, the results for the pIC50 in experiment [1], in experiment [2] and in experiment [3] were 6.82, 5.54 and 6.23, respectively. The inhibition in experiment [4] was found to be 48%.
Regarding `COC(=O)c1[nH]c2cccc(OC)c2c1Sc1ccccc1`, the pIC50 is less than 5.60 in experiment [1] and less than 4.40 in experiment [2].
For `CC(C)OC(=O)c1[nH]c2ccccc2c1Sc1ccccc1` the same measures were less than 5.60 and 4.74.
For `COC(=O)c1[nH]c2ccc(Cl)cc2c1S(=O)(=O)c1ccccc1OC` the same measures were less than 5.60 and less than 4.40.
For the compound `O=C(OCc1ccccc1)c1[nH]c2ccccc2c1Sc1ccccc1`, the pIC50 in experiment [1] was less than 5.60; in experiment [2], less than 4.40.
The like results for `COC(=O)c1[nH]c2cc(OC)ccc2c1Sc1ccccc1` were, in that order, less than 5.60 and less than 4.40.
Compound `CCOC(=O)c1[nH]c2ccccc2c1Sc1cc(OC)c(OC)c(OC)c1` came in with an inhibition in experiment [4] of 51%.
With `COC(=O)c1[nH]c2ccc(Cl)cc2c1Sc1ccccc1OC`, the results for the pIC50 in experiment [1], in experiment [2] and in experiment [3] were 5.89, 5.38 and 5.15, respectively. Besides, the inhibition in experiment [4] worked out at 34%.
Take `CCOC(=O)c1[nH]c2cc(OC)c(OC)cc2c1Sc1ccccc1`: the results for the pIC50 in experiment [1] and in experiment [2] were less than 5.60 and 4.85, respectively.
Take `CCOC(=O)c1[nH]c2cc(OC)c(OC)cc2c1S(=O)(=O)c1ccccc1`: the pIC50 in experiment [1] is less than 5.60; in experiment [2], less than 4.40.
`CCOC(=O)c1[nH]c2ccc(Cl)cc2c1Sc1cc(OC)c(OC)c(OC)c1`: the pIC50 is 6.96 in experiment [1], 5.66 in experiment [2] and 7.03 in experiment [3]. Besides, the inhibition in experiment [4] worked out at 53%.
With `CCOC(=O)c1[nH]c2ccc(OC)cc2c1Sc1ccccc1OC`, the pIC50 in experiment [1] was 6.46; in experiment [2] it was 4.80; in experiment [3], 5.66.
The like results for `COC(=O)c1[nH]c2ccc(Cl)cc2c1S(=O)(=O)c1cccc(OC)c1` were, in that order, less than 5.60, 4.51 and less than 5.00.
For `CC(C)CCOC(=O)c1[nH]c2ccccc2c1Sc1ccccc1`, the pIC50 in experiment [1] was less than 5.60; in experiment [2], less than 4.40.
On to `COC(=O)c1[nH]c2ccc(Cl)cc2c1Sc1cc(OC)c(OC)c(OC)c1`, for which the outcome in experiment [5] was inactive. This compound yielded an inhibition in experiment [4] of 57%.
On to `CCOC(=O)c1[nH]c2ccccc2c1Sc1ccc(OC)cc1`, for which the pIC50 was less than 5.60 in experiment [1], less than 4.40 in experiment [2] and less than 5.00 in experiment [3].
`CCOC(=O)c1[nH]c2cc(OC)c(OC)cc2c1Sc1cc(OC)c(OC)c(OC)c1`: the results for the pIC50 in experiment [1] and in experiment [2] were 6.00 and 4.66, respectively.
Take `COC(=O)c1[nH]c2ccc(Cl)cc2c1Sc1cccc(OC)c1`: the pIC50 in experiment [1] is 6.48; in experiment [2] it was 5.74; in experiment [3], 5.49. For the same compound, in experiment [4], the inhibition is 53%.
The like results for `COC(=O)c1[nH]c2ccc(Cl)cc2c1Sc1cc(OC)cc(OC)c1` were, in that order, 7.47, 5.66, 7.74 and 82%.
With `CC(C)(C)OC(=O)c1[nH]c2ccccc2c1Sc1ccccc1`, the pIC50 in experiment [1] was less than 5.60; in experiment [2], less than 4.40.
With `CCOC(=O)c1[nH]c2ccc(OC)cc2c1Sc1cc(OC)c(OC)c(OC)c1`, the pIC50 is 7.34 in experiment [1] and 5.62 in experiment [2]. For the same compound, the inhibition in experiment [4] was 71%.
Take `COC(=O)c1[nH]c2ccc([N+](=O)[O-])cc2c1Sc1cc(OC)c(OC)c(OC)c1`: the figures for the pIC50 in experiment [1] and in experiment [2] were 6.92 and 5.35, respectively. The compound further returned an inhibition in experiment [4] of 32%.
As for `COC(=O)c1[nH]c2cc(OC)c(OC)cc2c1Sc1cc(OC)c(OC)c(OC)c1`, the pIC50 in experiment [1] is 5.80; in experiment [2] it was less than 4.40.
The like results for `CCOC(=O)c1[nH]c2ccccc2c1Sc1ccccc1OC` were, in that order, less than 5.60 and 4.92.
`COC(=O)c1[nH]c2ccc(OC)cc2c1S(=O)(=O)c1ccccc1`: the values for the pIC50 in experiment [1] and in experiment [2] were less than 5.60 and less than 4.40, respectively.
For `COC(=O)c1[nH]c2ccc(Cl)cc2c1S(=O)(=O)c1ccc(OC)cc1` the same measures were less than 5.60 and less than 4.40.
For the compound `CCC(C)OC(=O)c1[nH]c2ccccc2c1Sc1ccccc1` (centres undefined), the pIC50 is less than 5.60 in experiment [1] and less than 4.40 in experiment [2].

Values taken from ChEMBL document CHEMBL1149381, “New arylthioindoles: potent inhibitors of tubulin polymerization. 2. Structure-activity relationships and molecular modeling studies” (J Med Chem, 2006).
